Data set [1] is described as follows: Solubility measurement by UV absorbance. It is filed as physicochemical. In a few lines: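 DMSO stocks (100 mM) were diluted to 0–1000 μM in 10 mM PBS pH 7.4 with 1% DMSO; H2O and DMEM ± 10% FBS were also tested. Samples were shaken in the dark 6 h at room temperature (25 °C), equilibrated overnight and centrifuged at 600 x g for 15 min. Supernatant absorbance was read at 780 nm against blank, in triplicate.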

Data set [2] deals with most cell lines. To be noted: read-out: IC50 (cytotoxicity); cited from earlier work.
The nature of data set [3]: Photostability under LED illumination. It is filed as physicochemical. To be noted: 780 nm LED. The essentials:
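Solutions in 10 mM PBS pH 7.4, and in H2O with 1% DMSO, were left open to air and illuminated with a 780 nm LED. Dyes were used either equimolar (20 µM) or diluted to equal absorbance at 780 nm (1.7–2.7 µM). Absorbance at 780 nm was read every 10 min up to 60 min and plotted against time.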

The nature of data set [4]: In vivo biodistribution and clearance. As to conditions: normal CD-1 mice, 25 nmol intravenous, imaging 0.5-4 h.
Data set [5] concerns U87-MG cells. Put plainly: Cytotoxicity assay. To be noted: read-out: IC50 (cytotoxicity), 72 h in the dark, AlamarBlue. In kind it is cell-based. In a few lines:
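U87-MG cells grown in DMEM with 10% FBS at 37 °C, 5% CO2, passaged at 70% confluency. Seeded at 5000 cells/well and left overnight. DMSO stocks (0.02 M) were diluted in protein-free hybridoma medium (PFHM-II) to final 0.01–80 μM, then incubated 72 h. AlamarBlue added for 2 h; fluorescence read at Ex/Em 560/590 nm. Viability = background-corrected signal vs full-viability control ×100; n=5, mean ± SD.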
On the technique in general: Resazurin is reduced to fluorescent resorufin, in cell work by metabolically active cells.

The subject of data set [6] is U87-MG cells. Nature of the data set: Organelle co-localization. In kind it is cell-based. To be noted: 20 µM, 37 °C, DMEM/F12 with 10% FBS pH 7.4. The essentials:
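50,000 U87-MG cells were plated in chamber wells and adhered overnight. Then 20 μM test compound for 30 min, two PBS washes, organelle trackers (LysoTracker Green DND 26, MitoTracker Green FM, BODIPY FL C5-ceramide–BSA, ER Tracker Green), then NucBlue 10 min. Confocal imaging, 60x water objective. Lasers: 488 nm for organelle stains, 405 nm for nuclei, 633 nm for dye. Cells re-imaged after 24 h in FluoroBrite DMEM + 10% FBS; co-localization expressed as Pearson's R.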

Data set [7] in a line: Aggregation: concentration dependence of absorbance spectra. To be noted: 1.25 - 20 µM in 10 mM pH 7.4 PBS buffer. It is filed as physicochemical.
Data set [8] in a line: Photophysical properties. In kind it is physicochemical. To be noted: 10 mM PBS buffer pH 7.4. In a few lines: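 Dyes in 10 mM PBS pH 7.4, 1 cm cuvettes. Excitation 730 nm; integrated emission 740–900 nm, with maximum absorbance kept below 0.1. Quantum yield came from the gradient of integrated fluorescence vs absorbance over several concentrations, referenced to ICG in DMSO (Φ 0.13). Relative absorbance and fluorescence were compared at 5 µM in the same buffer.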

The conditions of data set [9]: in DMSO; λex 730 nm; used as standard; listed as ICG; cited from earlier work.

`CC1(C)C(/C=C/C2=C(Cl)C(=C/C=C3\N(CCCCCC(=O)O)c4ccccc4C3(C)C)/CCC2)=[N+](CCCCCC(=O)O)c2ccccc21` [compound B]: in [1] (10 mM pH 7.4 PBS buffer), the “solubility (soluble up to)” value is not below 1000 µM. The “concentration at which it begins to aggregate” value in [1] (H2O) is given as 100 µM. Further, the “solubility” value in data set [1] (in water, 25 °C) is reported as “much less soluble”. Besides, in data set [2], the IC50 (commonly the concentration that inhibits the measured activity by half) is approximately 20 µM. Further, in data set [3] (1 h, A 2.7 µM, B 2 µM, 1 1.7 µM (same absorbance at 780 nm), 10 mM pH 7.4 PBS), the “photostability” value is “least stable and decomposed”. Moreover, the “photodecomposition t1/2” value in [3] (same absorbance at 780 nm, 10 mM pH 7.4 PBS buffer) is less than 10 min. Also, the “organ signal / excretion” value in data set [4] is “high signal in the liver and low signal in duodenum even after 4 h post-injection”. For the same molecule, the half-inhibitory concentration (IC50) in [5] turned out to be 19.1 ± 1.01 µM. For the same molecule, in data set [6], the “localization after time 0.5 h” value was “mitochondria”; the “localization after time 24 h” value is “mitochondria and lysosome”. Moreover, the “H-aggregation from absorbance spectra” value in data set [7] is given as “blue-shifted shoulder”. Moreover, in [8], the “brightness (εmax x Φ)” value is 3689, the εmax was found to be 149940 cm^-1M^-1, the λabs worked out at 775 nm and the λem was determined as 799 nm. Further, the “∆λ (Stokes' shift)” value in [8] is 24 nm. Further, in data set [8] (relative to A), the relative brightness was found to be 1.90. Further, the “Φ (fluorescence quantum yield)” value in data set [8] (λex 730 nm, standard A in DMSO) amounted to 0.025.
In the case of `CC1(C)C(/C=C/C=C/C=C/C=C2\N(CCCCS(=O)(=O)O)c3ccc4ccccc4c3C2(C)C)=[N+](CCCCS(=O)(=O)[O-])c2ccc3ccccc3c21` [compound A, indocyanine green], the “Φ (fluorescence quantum yield) of the standard” value in [9] is listed as 0.13. Also, in data set [6], the “localization after time 0.5 h” value was “golgi and ER”; the “localization after time 24 h” value is “golgi and lysosome”.

The record behind these values is article PMC6568187 (Theranostics, 2019).
